TAAR1 antagonist: human TAAR1 antagonism. inhibition, % at 3 µM. Q96RJ0. CHO RD-HGA16 TAAR1, Fluo-8 calcium fluorescence, antagonist. actives 1.5% (n = 360,000). AID 624466;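 active = inhibition above a per-plate cutoff, the mean inhibition of test compounds on that plate plus 3 SD, cut at about 49% in these data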;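 also: 0% = DMSO plus EC80 beta-PEA response and 100% = DMSO alone without agonist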
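Test system: hTAAR1-expressing CHO RD-HGA16 cells, Gα16-coupled; Probe or stimulus: EC80 β-phenethylamine stimulus; Compound dosing: single nominal final test compound concentration of 3 µM; Timing: 140 s kinetic read after compound, 140 s after agonist; Signal: Fluo-8 calcium-sensitive fluorescence; Measure: % inhibition of agonist calcium response; Controls: DMSO and EC80 PEA controls.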
OX1R antag-1: antagonists of human orexin 1 receptor (OX1R); O43613; OX1R-expressing cells, FRET antagonist read-out; inhibition, % at 6.6 µM; actives 1.8% (n = 330,000); in the data active = inhibition mostly above about 38%, no sharp cut-off; inactive = mostly below about 40%;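 also: 0% = agonist challenge alone and 100% = reference antagonist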
OX1R antag-2: human HCRTR1 antagonism | CHO/OX1R cells, Fluo-8 calcium fluorescence, orexin A | inhibition, % at 5 µM | O43613 | AID 434989 | actives 0.43% (n = 330,000);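 active = inhibition above its plate's threshold, mean inhibition of all tested compounds on the plate plus 3 SD, cut at about 37% in these data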;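 also: 0% = orexin A challenge wells and 100% = SB-334867-A antagonist wells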
CHO parental Ca: counter-screen: ATP calcium response change in parental CHO cells. actives 0.63% (n = 330,000). AID 463079. inhibition, % at 5.6 µM. parental CHO-K1, ATP-induced calcium, Fluo-8 fluorescence;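 active = inhibition above that plate's mean sample inhibition plus 3 SD, cut at about 26% in these data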;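 also: 0% = ATP-challenged DMSO wells and 100% = DMSO wells without ATP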
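Assay system – parental CHO cells · Reagent – ATP stimulus · Detection – intracellular calcium via Fluo-8 no-wash fluorescent dye · Evaluation – percent inhibition of ATP-evoked calcium rise, normalized to controls · Controls – ATP wells versus no-ATP DMSO wells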
TAAR1 ag: human TAAR1 agonism. CHO RD-HGA16 TAAR1, Fluo-8 calcium fluorescence; vehicle wells 0%, saturating PEA agonist 100%. actives 0.99% (n = 360,000). activation, % at 3 µM. Q96RJ0;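 active = activation above the mean activation of all test compounds in the run plus 3 SD, cut at about 38% in these data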
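Test system: RD-HGA16 (CHO) cells co-expressing Gα16 and hTAAR1 / Benchmarks: DMSO vehicle as 0%, PEA at EC100 as 100% / Repeats: no replicates (n 1) / Measure: % activation from peak over basal fluorescence ratio, DMSO-to-PEA scaled / Timing: 17-24 h plating, Fluo-8 75 min 37 °C, 30 min RT / Technique: kinetic Fluo-8 calcium fluorescence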
GPR7 antagonist: blocks human GPR7 receptor signaling; P48145; GPR7-expressing cells, fluorescence antagonist assay; inhibition, % at 4.4 µM; actives 1.1% (n = 290,000); in the data active = inhibition above about 16%, passing the limit was not always enough;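 also: cells stimulated with the agonist NPW; 0% = agonist with vehicle and 100% = vehicle without agonist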
Target sequence (P48145 whole entry, looked up): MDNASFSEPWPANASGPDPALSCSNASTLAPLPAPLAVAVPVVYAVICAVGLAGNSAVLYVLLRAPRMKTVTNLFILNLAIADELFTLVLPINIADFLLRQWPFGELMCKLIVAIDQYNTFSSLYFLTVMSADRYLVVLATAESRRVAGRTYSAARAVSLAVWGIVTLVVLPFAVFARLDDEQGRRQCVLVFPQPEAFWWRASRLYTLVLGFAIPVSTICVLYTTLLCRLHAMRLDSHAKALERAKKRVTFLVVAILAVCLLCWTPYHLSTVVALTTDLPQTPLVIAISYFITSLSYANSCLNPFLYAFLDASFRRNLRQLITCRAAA
Numbers without * were called inactive; . = no result given. This is a sample that favours compounds with a hit; in the whole collection about 4.6% have one here.

SMILES	TAAR1 antagonist	OX1R antag-1	OX1R antag-2	CHO parental Ca	TAAR1 ag	GPR7 antagonist
CCCCn1nnnc1C(c1cc2ccccc2o1)N(CCN(C)C)Cc1ccccc1 (stereo unspecified)	-9	.	.	.	7	.
O=C(O)Cn1cc(/C=c2/sc3nc4ccccc4n3c2=O)c2ccccc21	8	59*	19	-12	5	16
Clc1ccc(Cc2ccc(SCc3ccccc3)nn2)c(Cl)c1	50*	16	-21	1	15	-2
O=C(Oc1ccc(C(=S)N2CCOCC2)cc1)c1ccc(Br)cc1	-3	4	-8	-3	1	0
CC(=O)N(CN1C(=O)c2ccccc2C1=O)c1cccc(C)c1	1	14	-2	-18	0	11
CC1CCN(C(=O)c2ccccc2NS(=O)(=O)c2ccccc2)CC1	-10	50*	-21	-12	0	-5
COc1ccc(-c2ccc3c(c2)S(=O)(=O)c2cccc(C(=O)NC[C@@H]4CCCO4)c2C3=O)cc1OC	57*	37*	9	-13	21	.
COc1cccc(CN(C)C(=O)c2cccc(S(=O)(=O)N3CCN(c4ccc(F)cc4)CC3)c2)c1OC	30	36	13	35*	3	.
Cc1nc2cc(-c3ccc(F)cc3)[nH]n2c(=O)c1C	-7	46	28	42*	0	2
O=S1(=O)N(Cc2ccccc2F)CCCN1Cc1c(F)cccc1Cl	11	16	36	66*	-1	-13
O=C(NCCN1CCc2ccccc2C1)C1CCN(S(=O)(=O)N2CCCCC2)CC1	6	10	-18	-10	6	20*
C[C@@H]1CN([C@H](C)CO)C(=O)c2cc(NC(=O)Nc3ccccc3)ccc2O[C@@H](C)CCCCO[C@H]1CN(C)S(C)(=O)=O	-14	.	.	.	4	.
CC1(C)C=Cc2c(ccc3c2OC[C@H](c2ccc(O)cc2O)C3)O1	2	0	52*	79*	17	.
CCCN1C(=O)c2n[nH]c(C)c2C1c1ccc2c(c1)OCO2 (stereo unspecified)	-15	.	.	.	-1	.
O=C(CSc1cn(CCNC(=O)c2ccccc2)c2ccccc12)NCc1ccco1	7	41*	-11	-14	2	13
Cc1ccc(/C=C2\CCC3=C2OC(N)=C(C#N)C3c2ccc(C)cc2)cc1 (stereo unspecified)	.	3	48*	41*	.	2
CCOC(=O)Nc1sc2c(c1C(=O)OCC)CCC2	-29	9	-8	-4	18	-9
CCCCCCCn1c(=O)c(C(=O)OC)c(N)c2ccccc21	14	60	41*	58*	22	-5
C[C@H](CCC(=O)OCc1cn(CC(=O)c2ccc(O)cc2)nn1)C1CC[C@H]2[C@@H]3CC[C@@H]4C[C@H](O)CC[C@]4(C)[C@H]3C[C@H](O)[C@]12C (stereo partly specified)	53*	.	.	.	11	.
O=C(Nc1ccc2ncccc2c1)Nc1ccc2ncccc2c1	2	76*	-4	-14	20	5
CCCc1cc(=O)oc2cc(OCC(=O)N3CCN(C(=O)C4COc5ccccc5O4)CC3)ccc12 (stereo unspecified)	49*	15	-13	-16	7	-8
COc1ccc(Br)c(C(=O)Nc2nc3ccccc3[nH]2)c1	-2	28	-19	1	-1	14
COC(=O)C1=C(C)N(Cc2ccc(C(F)(F)F)cc2)C(=NCC2CC2)NC1c1ccccc1C(F)(F)F (stereo unspecified)	9	.	.	.	9	.
Cn1nc(C(=O)NCc2ccc(F)cc2)c2c1-c1ccccc1S(=O)(=O)C2	13	15	-10	22	2	-13
Fc1ccc2[nH]c3c(N4CCc5ccccc5C4)ncnc3c2c1	42	56*	11	65*	6	11
C/C(=N\N=c1/sc2ccccc2n1C)c1ccccn1	-30	62*	-6	-23	2	8
C=CCCC(=O)N1C[C@H]2CCN(C)[C@H]2C[C@H]1c1ccc(Br)cc1	-1	.	.	.	-1	.
NS(=O)(=O)c1ccc(-n2nncc2-c2ccco2)cc1	-16	29	1	4	3	-2
Cc1ccc(NC(=O)c2ccc(CSc3nnc(C)s3)cc2)cc1	24	10	-1	40*	18	1

Screens: PubChem, The Scripps Research Institute Molecular Screening Center
